From ChEMBL document CHEMBL1926564, “Design, synthesis and biological activity of original pyrazolo-pyrido-diazepine, -pyrazine and -oxazine dione derivatives as novel dual Nox4/Nox1 inhibitors” (Bioorg Med Chem, 2011)

Key:
[1] = Half life in Sprague-Dawley rat at 5 mg/kg, iv; format: ADME, organism-based; design: dose 5 mg/kg, route intravenous; conditions: in vivo
Procedure, shortened: (§1)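 Rats in two groups of three: 5 mg/kg iv in EDPW (10% EtOH, 10% DMA, 30% PG, 50% water) or 10 mg/kg oral in aqueous 0.5% CMC/0.25% Tween 20. Carotid arterial cannula blood sampled up to 24 h. Plasma levels by LC/MS/MS (LLOQ 1.00 ng/mL); noncompartmental analysis.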

[2] = AUC (infinity) in Sprague-Dawley rat at 5 mg/kg, iv; format: ADME, organism-based; design: time infinity, dose 5 mg/kg, route intravenous; conditions: plasma; procedure, shortened: as §1
Cytochrome P450 2C9 = Cytochrome P450 2C9 (Homo sapiens, UniProt P11712); experiment: Inhibition of human recombinant CYP2C9 by mass spectrophotometry; format: ADME
Procedure, shortened: (§2)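 Compound 0.1–25 µM (0.3% DMSO) incubated with microsomes, NADPH and isoform-specific probe substrate. CYP2C19, 2C9, 2D6, 3A4 metabolites measured by mass spectrometry; CYP1A2 by fluorescent metabolite. IC50 from reduced metabolite formation versus vehicle.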

[3] = Tmax in Sprague-Dawley rat at 10 mg/kg, po; format: ADME, organism-based; design: dose 10 mg/kg, route oral; conditions: in vivo; procedure, shortened: as §1
[4] = AUC (infinity) in Sprague-Dawley rat at 10 mg/kg, po; format: ADME, organism-based; design: dose 10 mg/kg, route oral, time infinity; conditions: plasma; procedure, shortened: as §1
[5] = Clearance in Sprague-Dawley rat at 5 mg/kg, iv; format: ADME, organism-based; design: dose 5 mg/kg, route intravenous; conditions: in vivo; procedure, shortened: as §1
Cytochrome P450 2C19 = Cytochrome P450 2C19 (Homo sapiens, UniProt P33261); experiment: Inhibition of human recombinant CYP2C19 by mass spectrophotometry; format: ADME; procedure, shortened: as §2
Homo sapiens = species: Homo sapiens; experiment: Selectivity ratio of Ki for human NOX2 to Ki for human NOX4
Procedure, shortened: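 Ratio of Ki values from the Amplex Red membrane ROS assay (PMN membranes for Nox2, Nox4-overexpressing membranes), NADPH-triggered, 1 nM–100 µM, 20 min at 37 °C; Ki via Cheng-Prusoff.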

[6] = Mutagenicity in micronucleus at 500 uM by in vitro assay; format: ADME
Cytochrome P450 2D6 = Cytochrome P450 2D6 (Homo sapiens, UniProt P10635); experiment: Inhibition of human recombinant CYP2D6 by mass spectrophotometry; format: ADME; procedure, shortened: as §2
Cytochrome P450 1A2 = molecular target: T1, Cytochrome P450 1A2 (Homo sapiens, UniProt P05177); experiment: Inhibition of human recombinant CYP1A2 assessed as inhibition of fluorescent metabolite formation; format: ADME; procedure, shortened: as §2
T1 sequence (P05177 whole entry): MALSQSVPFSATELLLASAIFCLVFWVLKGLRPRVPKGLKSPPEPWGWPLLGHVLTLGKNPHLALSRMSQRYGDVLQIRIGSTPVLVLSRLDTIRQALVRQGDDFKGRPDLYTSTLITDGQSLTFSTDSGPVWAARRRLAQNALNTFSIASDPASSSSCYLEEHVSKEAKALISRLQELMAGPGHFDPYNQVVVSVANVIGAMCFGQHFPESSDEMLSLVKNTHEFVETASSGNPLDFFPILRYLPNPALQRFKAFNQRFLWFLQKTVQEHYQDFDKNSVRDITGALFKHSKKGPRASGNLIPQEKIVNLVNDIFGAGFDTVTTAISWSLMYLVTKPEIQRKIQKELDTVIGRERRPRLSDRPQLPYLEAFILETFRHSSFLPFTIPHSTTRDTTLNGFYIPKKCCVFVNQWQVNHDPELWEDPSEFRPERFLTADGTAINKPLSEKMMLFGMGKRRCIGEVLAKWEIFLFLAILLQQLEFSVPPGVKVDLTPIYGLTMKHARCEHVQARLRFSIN

Cytochrome P450 3A4 = Cytochrome P450 3A4 (Homo sapiens, UniProt P08684); experiment: Inhibition of human recombinant CYP3A4 by mass spectrophotometry; format: ADME; procedure, shortened: as §2
[7] = Clearance in Sprague-Dawley rat at 10 mg/kg, po; format: ADME, organism-based; design: dose 10 mg/kg, route oral; conditions: in vivo; procedure, shortened: as §1
NADPH oxidase 2 = molecular target: T2, NADPH oxidase 2 (Homo sapiens, UniProt P04839); experiment: Antagonist activity at human NOX2 in human polymorphonuclear cell membrane assessed as inhibition of ROS production after 20 mins by cell-free amplex red assay; format: functional
T2 sequence (P04839 whole entry): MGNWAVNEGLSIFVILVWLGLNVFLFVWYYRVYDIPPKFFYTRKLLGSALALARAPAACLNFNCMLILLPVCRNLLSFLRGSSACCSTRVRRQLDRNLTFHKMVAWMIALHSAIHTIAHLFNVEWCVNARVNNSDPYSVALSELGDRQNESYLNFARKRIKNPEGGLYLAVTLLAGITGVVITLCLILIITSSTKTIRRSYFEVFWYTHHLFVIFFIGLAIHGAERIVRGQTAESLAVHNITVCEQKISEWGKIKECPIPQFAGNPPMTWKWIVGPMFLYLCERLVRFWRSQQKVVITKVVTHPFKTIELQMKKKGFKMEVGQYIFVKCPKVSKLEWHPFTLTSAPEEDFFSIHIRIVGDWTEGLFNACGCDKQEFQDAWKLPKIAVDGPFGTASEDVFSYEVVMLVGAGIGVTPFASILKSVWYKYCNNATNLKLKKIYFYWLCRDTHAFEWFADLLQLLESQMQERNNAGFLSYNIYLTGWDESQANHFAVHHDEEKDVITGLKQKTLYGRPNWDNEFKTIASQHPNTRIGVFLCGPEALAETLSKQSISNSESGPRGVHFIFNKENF
Procedure, shortened: (§3)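 Membranes from tetracycline-induced (24 h) Nox-expressing cells or human PMN (Nox2), sucrose-gradient purified; or xanthine oxidase. Incubated in PBS with Amplex Red, HRP and cofactors; NADPH (Nox) or xanthine starts ROS. Compound 1 nM–100 µM, 20 min at 37 °C, plate-reader. Background without membranes or agonist. Ki by Cheng-Prusoff; mean of ≥3 experiments in triplicate.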

[8] = Lipophilicity, log D of the compound at pH 7.4; format: physicochemical; conditions: buffer
Salmonella typhimurium [9] = experiment: Genotoxicity in Salmonella Typhimurium at 100 uM by AMES test; format: toxicity, organism-based; conditions: salmonella enterica subsp. enterica serovar typhimurium
Salmonella typhimurium [10] = experiment: Mutagenicity in Salmonella Typhimurium at 100 uM by AMES test; format: toxicity, organism-based; conditions: salmonella enterica subsp. enterica serovar typhimurium
hERG = hERG (Homo sapiens, UniProt Q12809); experiment: Inhibition of hERG at 1 uM by patch clamp assay; format: toxicity
[11] = Efflux ratio of apparent permeability across human Caco2 cells at 10 uM after 2 hrs; format: ADME, cell-based; conditions: Caco-2
Procedure, shortened: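 Caco-2 monolayers grown 20 days, TEER >800 ohm·cm². Compound 10 µM final in HBSS pH 6.5 (1% DMSO), dosed apical (A→B) or basolateral (B→A), 2 h at 37 °C; both compartments sampled, LC–MS/MS cassette analysis with 5-point calibration.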

Mus musculus = experiment: Antifibrotic activity in C57BL/6 mouse pulmonary fibrosis curative model assessed as reduction in bleomycin-induced collagen deposition at 10 mg/kg, po qd administered 10 days post challenge […] measured on day 25 by SIRCOL assay; format: functional
Procedure, shortened: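 Male C57BL/6 mice (9–10 weeks) under ketamine/xylazine given 0.0125 U bleomycin intratracheally in 40 µL saline. Daily oral dosing at 10 mL/kg in 3% DMSO then aqueous 0.5% CMC/0.25% Tween 20. Whole-lung collagen by Sircol dye binding (0.5 M acetic acid extraction overnight, 540 nm, rat-tail collagen standard), µg per lung.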

[12] = molecular target: Xanthine dehydrogenase/oxidase (Homo sapiens, UniProt P47989); experiment: Inhibition of xanthine oxidase assessed as inhibition of ROS production after 20 mins by cell-free amplex red assay; procedure, shortened: as §3
Sequence of Xanthine dehydrogenase/oxidase (P47989 whole entry): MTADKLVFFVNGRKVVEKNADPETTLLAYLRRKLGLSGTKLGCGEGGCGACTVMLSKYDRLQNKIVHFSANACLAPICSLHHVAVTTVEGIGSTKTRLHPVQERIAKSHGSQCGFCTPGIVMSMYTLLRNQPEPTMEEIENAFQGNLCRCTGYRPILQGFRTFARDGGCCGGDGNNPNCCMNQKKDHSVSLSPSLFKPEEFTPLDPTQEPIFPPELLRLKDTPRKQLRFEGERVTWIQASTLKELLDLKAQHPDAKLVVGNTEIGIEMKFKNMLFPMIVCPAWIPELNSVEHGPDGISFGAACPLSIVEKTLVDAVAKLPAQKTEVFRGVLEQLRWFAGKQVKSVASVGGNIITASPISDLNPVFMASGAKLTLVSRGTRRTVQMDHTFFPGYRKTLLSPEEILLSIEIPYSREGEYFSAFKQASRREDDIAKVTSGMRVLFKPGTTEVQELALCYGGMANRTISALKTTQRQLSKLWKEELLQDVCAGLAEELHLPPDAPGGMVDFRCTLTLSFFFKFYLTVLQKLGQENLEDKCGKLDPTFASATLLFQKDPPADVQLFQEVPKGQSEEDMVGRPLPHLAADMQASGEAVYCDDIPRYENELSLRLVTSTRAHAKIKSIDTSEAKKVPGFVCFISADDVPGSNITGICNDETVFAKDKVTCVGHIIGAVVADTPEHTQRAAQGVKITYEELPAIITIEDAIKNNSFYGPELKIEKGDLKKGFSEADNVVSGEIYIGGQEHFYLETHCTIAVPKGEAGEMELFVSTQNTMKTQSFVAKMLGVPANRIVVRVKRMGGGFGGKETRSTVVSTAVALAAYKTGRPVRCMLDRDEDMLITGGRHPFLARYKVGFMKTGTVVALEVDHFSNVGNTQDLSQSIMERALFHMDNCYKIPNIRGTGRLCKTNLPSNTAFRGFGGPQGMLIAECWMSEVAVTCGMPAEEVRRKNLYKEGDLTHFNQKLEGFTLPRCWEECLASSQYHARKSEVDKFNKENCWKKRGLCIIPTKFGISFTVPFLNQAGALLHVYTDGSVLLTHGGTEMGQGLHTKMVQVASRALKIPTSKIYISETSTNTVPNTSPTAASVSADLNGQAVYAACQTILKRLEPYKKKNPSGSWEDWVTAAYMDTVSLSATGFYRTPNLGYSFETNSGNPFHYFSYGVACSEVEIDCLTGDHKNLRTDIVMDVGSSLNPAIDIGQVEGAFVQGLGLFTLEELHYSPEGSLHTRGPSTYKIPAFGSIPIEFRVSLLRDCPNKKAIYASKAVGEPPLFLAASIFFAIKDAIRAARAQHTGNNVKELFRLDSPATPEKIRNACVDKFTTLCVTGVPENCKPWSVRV

Sequence of hERG (Q12809 whole entry): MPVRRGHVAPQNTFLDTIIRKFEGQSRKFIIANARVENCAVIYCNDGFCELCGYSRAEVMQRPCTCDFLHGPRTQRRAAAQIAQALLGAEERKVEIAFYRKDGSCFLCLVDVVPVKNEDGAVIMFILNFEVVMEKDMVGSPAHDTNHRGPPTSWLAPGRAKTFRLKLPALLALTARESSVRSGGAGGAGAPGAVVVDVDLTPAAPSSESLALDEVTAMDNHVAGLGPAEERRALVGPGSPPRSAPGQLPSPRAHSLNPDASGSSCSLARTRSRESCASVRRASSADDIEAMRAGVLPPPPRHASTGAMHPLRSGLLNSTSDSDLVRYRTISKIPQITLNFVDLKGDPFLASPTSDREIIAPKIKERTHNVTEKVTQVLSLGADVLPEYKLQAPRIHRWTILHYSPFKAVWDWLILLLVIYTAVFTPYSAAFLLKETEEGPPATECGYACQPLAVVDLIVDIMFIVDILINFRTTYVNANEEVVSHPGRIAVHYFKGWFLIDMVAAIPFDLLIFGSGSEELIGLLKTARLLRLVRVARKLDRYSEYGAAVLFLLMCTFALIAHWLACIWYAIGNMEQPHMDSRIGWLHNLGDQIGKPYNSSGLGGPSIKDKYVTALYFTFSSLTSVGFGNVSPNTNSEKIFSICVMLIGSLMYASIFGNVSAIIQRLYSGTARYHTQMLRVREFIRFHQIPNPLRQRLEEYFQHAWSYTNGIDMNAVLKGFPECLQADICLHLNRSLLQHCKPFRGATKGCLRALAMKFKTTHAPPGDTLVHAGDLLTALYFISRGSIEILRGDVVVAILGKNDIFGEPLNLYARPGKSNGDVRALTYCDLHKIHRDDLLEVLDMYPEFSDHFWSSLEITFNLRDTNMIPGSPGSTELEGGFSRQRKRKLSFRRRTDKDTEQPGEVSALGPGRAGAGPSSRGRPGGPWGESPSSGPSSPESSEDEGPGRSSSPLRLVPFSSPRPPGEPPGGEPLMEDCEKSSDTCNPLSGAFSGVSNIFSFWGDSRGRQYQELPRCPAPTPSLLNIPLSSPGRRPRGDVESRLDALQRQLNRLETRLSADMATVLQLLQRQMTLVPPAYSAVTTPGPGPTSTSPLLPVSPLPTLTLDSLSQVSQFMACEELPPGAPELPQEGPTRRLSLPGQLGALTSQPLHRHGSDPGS
Sequence of Cytochrome P450 3A4 (P08684 whole entry): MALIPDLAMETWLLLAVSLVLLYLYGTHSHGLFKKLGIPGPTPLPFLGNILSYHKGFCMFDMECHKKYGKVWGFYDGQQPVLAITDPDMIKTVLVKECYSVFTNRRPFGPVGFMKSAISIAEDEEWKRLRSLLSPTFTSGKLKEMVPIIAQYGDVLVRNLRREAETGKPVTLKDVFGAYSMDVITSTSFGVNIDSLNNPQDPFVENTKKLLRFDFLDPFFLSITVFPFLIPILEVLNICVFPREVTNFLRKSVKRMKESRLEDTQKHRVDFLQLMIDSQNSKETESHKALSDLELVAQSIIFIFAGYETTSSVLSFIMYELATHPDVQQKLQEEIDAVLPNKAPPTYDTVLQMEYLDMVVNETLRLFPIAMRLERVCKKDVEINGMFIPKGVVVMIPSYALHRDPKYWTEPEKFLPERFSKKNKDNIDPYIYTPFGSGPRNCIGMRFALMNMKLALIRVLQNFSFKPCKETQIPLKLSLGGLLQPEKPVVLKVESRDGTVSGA
Sequence of Cytochrome P450 2C19 (P33261 whole entry): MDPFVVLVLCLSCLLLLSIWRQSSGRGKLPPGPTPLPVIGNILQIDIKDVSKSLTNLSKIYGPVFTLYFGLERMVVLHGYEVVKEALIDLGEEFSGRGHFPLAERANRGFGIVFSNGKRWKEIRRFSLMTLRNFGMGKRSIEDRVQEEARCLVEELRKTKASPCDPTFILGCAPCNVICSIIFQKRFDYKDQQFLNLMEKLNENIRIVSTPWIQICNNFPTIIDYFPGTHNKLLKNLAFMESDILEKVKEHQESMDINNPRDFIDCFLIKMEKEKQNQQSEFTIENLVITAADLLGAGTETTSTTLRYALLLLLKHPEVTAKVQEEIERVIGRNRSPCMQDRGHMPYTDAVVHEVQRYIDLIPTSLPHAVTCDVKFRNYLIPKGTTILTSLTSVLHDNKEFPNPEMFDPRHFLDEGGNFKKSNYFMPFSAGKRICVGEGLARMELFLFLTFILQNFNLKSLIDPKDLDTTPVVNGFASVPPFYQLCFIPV
Sequence of Cytochrome P450 2C9 (P11712 whole entry, canonical isoform): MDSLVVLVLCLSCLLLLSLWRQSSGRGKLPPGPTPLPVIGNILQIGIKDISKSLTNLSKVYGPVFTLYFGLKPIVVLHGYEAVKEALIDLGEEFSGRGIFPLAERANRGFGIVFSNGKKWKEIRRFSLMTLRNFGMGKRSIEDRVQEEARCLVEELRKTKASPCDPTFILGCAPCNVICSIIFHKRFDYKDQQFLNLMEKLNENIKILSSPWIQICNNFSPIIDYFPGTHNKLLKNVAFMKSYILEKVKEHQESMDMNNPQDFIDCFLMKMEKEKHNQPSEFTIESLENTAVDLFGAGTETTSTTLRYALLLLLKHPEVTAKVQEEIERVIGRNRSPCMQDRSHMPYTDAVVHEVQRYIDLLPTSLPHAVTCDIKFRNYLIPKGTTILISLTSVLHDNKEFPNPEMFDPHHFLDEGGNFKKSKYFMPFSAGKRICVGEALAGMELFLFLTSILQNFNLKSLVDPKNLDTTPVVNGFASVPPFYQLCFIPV
Sequence of Cytochrome P450 2D6 (P10635 whole entry): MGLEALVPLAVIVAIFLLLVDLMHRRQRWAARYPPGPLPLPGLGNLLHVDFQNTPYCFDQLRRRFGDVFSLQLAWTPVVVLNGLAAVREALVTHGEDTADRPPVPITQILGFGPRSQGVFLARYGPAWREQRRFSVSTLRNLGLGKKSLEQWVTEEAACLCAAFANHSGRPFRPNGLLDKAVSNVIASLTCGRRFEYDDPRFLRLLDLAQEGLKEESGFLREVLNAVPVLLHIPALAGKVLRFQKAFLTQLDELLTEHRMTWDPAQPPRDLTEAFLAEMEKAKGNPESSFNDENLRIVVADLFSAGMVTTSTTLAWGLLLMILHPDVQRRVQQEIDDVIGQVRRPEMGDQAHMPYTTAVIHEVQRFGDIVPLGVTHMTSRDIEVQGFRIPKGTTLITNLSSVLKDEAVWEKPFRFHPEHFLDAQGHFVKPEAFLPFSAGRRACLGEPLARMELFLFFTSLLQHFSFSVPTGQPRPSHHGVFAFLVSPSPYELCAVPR

Row | Structure (SMILES) | half-life [1] [h] | AUC(0-inf) [2] [ng·h/mL] | Tmax [3] [h] | AUC(0-inf) [4] [ng·h/mL] | clearance [5] [mL/min/kg] | CL/F [7] [mL/min/kg] | Ki (NADPH oxidase 2) [µM] | logD [8] | efflux ratio at 2 h, 10 µM [11] | other results
1 | Cl.O=c1c2c3n(c(=O)cc2[nH]n1-c1ccccc1Cl)CCCN(Cc1ccccc1)C3 | 2.71 | 39300 | 0.33 | 41400 | 2.17 | 4.33 | 1.34 | 2.23 | 0.48 | IC50 (Cytochrome P450 2C9): > 25 µM; IC50 (Cytochrome P450 2C19): > 25 µM; Ratio Ki (Homo sapiens): 18.6; Activity [6]: Non-toxic; IC50 (Cytochrome P450 2D6): > 25 µM; IC50 (Cytochrome P450 1A2): > 25 µM; IC50 (Cytochrome P450 3A4): > 25 µM; Activity (Salmonella typhimurium [9]): Non-toxic; Activity (Salmonella typhimurium [10]): Non-toxic; inhibition at 1 µM (hERG): 8.7%; inhibition in vivo at 10 mg/kg (Mus musculus): 64%; Ki [12]: > 30 µM
2 | Cl.O=c1c2c3n(c(=O)cc2[nH]n1-c1ccccc1Cl)CCCN(Cc1ccccn1)C3 | 5.62 | 11800 | 0.25 | 9900 | 7.67 | 17 | 1.14 | 1.1 | 10.1 | 
